We go through two molecules from ChEMBL document CHEMBL3769384, “Discovery of Tetrahydropyrazolopyridine as Sphingosine 1-Phosphate Receptor 3 (S1P3)-Sparing S1P1 Agonists Active at Low Oral Doses” (J Med Chem, 2016).

A short description of data set [1]: Volume of distribution at steady state in CD1 mouse at 1 mg/kg, iv after 24 hrs by LC-MS/MS analysis. Particulars: in vivo, read-out: Vdss. Format: ADME, organism-based. The method in brief: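 Male CD1 mice with a jugular vein cannula got a 1 h IV infusion at 1 mg/kg, dosed at 0.2 mg/mL in DMSO:10% w/v Kleptose HPB in saline (2%:98% v/v). Serial tail-vein blood (ca. 25 µL) was taken up to 24 h and assayed against calibration standards in control blood. Non-compartmental analysis was used; n=5, mean ± SD.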

Data set [2] is described as follows: Half life in CD1 mouse at 1 mg/kg, iv after 24 hrs by LC-MS/MS analysis. The data set is classed as ADME, organism-based. The following applies: in vivo. The method in brief: (§1)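 Male animals (CD rat and Beagle dog, n=3; CD1 mouse, n=5) given a 1 h i.v. infusion at 1 mg/kg. Vehicle: DMSO:10% Kleptose HPB in saline (2%:98% v/v), 0.2 mg/mL. Serial blood sampled up to 24 h and assayed by LC-MS/MS. Values from non-compartmental analysis, mean ± SD.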

The nature of data set [3]: Half life in CD rat at 1 mg/kg, iv after 24 hrs by LC-MS/MS analysis. The following applies: in vivo. The data set is classed as ADME, organism-based. The method, boiled down:
as §1

Data set [4] in a line: Solubility of compound in FaSSIF at pH 6.5 after 24 hrs. Format: physicochemical.
Data set [5] in a line: Solubility of compound in FeSSIF at pH 6.5 after 24 hrs. Format: physicochemical.
A short description of data set [6]: Oral bioavailability in CD rat at 3 mg/kg after 24 hrs by LC-MS/MS analysis. The following applies: in vivo. Format: ADME, organism-based. The method, boiled down:
(§2)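 Oral dose as a suspension in 1% methylcellulose: CD rat 3 mg/kg (2 rats, crossover after i.v.), Beagle dog 2 mg/kg (fasted, crossover after i.v.), CD1 mouse 3 mg/kg by gavage (n=4). Blood sampled up to 24 h and assayed by LC-MS/MS. Bioavailability was referenced to the 1 h i.v. infusion at 1 mg/kg, by non-compartmental analysis.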

Data set [7] can be described thus: Oral bioavailability in CD1 mouse at 3 mg/kg after 24 hrs by LC-MS/MS analysis. Format: ADME, organism-based. The following applies: in vivo. The method in brief:
as §2

A short description of data set [8]: Solubility of compound in simulated gastric fluid at pH 1.6 after 24 hrs. Format: ADME.
A short description of data set [9]: Clearance in CD1 mouse at 1 mg/kg, iv after 24 hrs by LC-MS/MS analysis. The data set is classed as ADME, organism-based. The following applies: in vivo. The method in brief:
as §1

Data set [10] can be described thus: Clearance in CD rat at 1 mg/kg, iv after 24 hrs by LC-MS/MS analysis. Format: ADME, organism-based. The following applies: in vivo. The method in brief: as §1
The nature of data set [11]: Volume of distribution at steady state in CD rat at 1 mg/kg, iv after 24 hrs by LC-MS/MS analysis. The data set is classed as ADME, organism-based. Particulars: in vivo, read-out: Vdss. The method in brief: as §1
Data set [12] can be described thus: Oral bioavailability in beagle dog at 2 mg/kg 24 hrs by LC-MS/MS analysis. The following applies: in vivo. Format: ADME, organism-based, Canis lupus familiaris. The method in brief:
as §2

Data set [13] is described as follows: Clearance in beagle dog at 1 mg/kg, iv after 24 hrs by LC-MS/MS analysis. Format: ADME, organism-based, Canis lupus familiaris. The following applies: in vivo. The method in brief:
as §1

The nature of data set [14]: Volume of distribution at steady state in beagle dog at 1 mg/kg, iv after 24 hrs by LC-MS/MS analysis. The data set is classed as ADME, organism-based, Canis lupus familiaris. Particulars: in vivo, read-out: Vdss. The method, boiled down: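 Three fasted male Beagle dogs got a 1 h IV infusion at 1 mg/kg, dosed at 0.2 mg/mL in DMSO:10% w/v Kleptose HPB in saline (2%:98% v/v). Blood went into K-EDTA tubes predose to 24 h, from a cephalic cannula to 2 h and by jugular venepuncture after. Analysis was LC-MS/MS (LLQ 1 ng/mL) with non-compartmental parameters; mean n=3 ± SD.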

Data set [15] can be described thus: Half life in beagle dog at 1 mg/kg, iv after 24 hrs by LC-MS/MS analysis. Format: ADME, organism-based, Canis lupus familiaris. The following applies: in vivo. The method, boiled down:
as §1

Usually half-life stands for how long it takes for the measured level to halve. Lower therefore signals fast loss. The solubility is the dissolved amount per volume that the medium holds. Read a high solubility as a readily soluble substance. By bioavailability is commonly meant the share of a dose that reaches the circulation, judged against a reference dose that is usually intravenous. A word on the clearance: it is the volume of plasma or blood freed of the substance per unit of time.

With `Cc1c2c(nn1-c1nnc(-c3ccc(OC(C)C)c(Cl)c3)s1)CCN(CCC(=O)O)C2.O=C(O)C(F)(F)F`, the Vd stood at 3.3 L/kg in data set [1] and 3.7 L/kg in [11]. Further, the half-life in data set [2] was 3.8 h; in data set [3] it was 4.4 h. Moreover, the solubility at 24 h in data set [4] was 3 µg/mL; in data set [5], 4 µg/mL; in [8], 37 µg/mL. Besides, the bioavailability came out at 48% in data set [6] and 79% in [7]. For the same molecule, the clearance amounted to 16 mL/min/kg in data set [9] and 24 mL/min/kg in data set [10].
The molecule `Cc1c2c(nn1-c1nnc(-c3ccc(OC(C)C)c(Cl)c3)s1)CCN(CCC(=O)O)C2.Cl` came in with a bioavailability in data set [12] of 44%. The solubility at 24 h is 16 µg/mL in data set [4], 46 µg/mL in [5] and 7 µg/mL in data set [8]. In data set [13], this molecule gave a clearance of 33 mL/min/kg. The Vd in [14] amounted to 5.3 L/kg. In addition, the half-life in data set [15] was 6.5 h.
